Assays:
[1] = molecular target: T1, Fe(3+)-Zn(2+) purple acid phosphatase (Phaseolus vulgaris, UniProt P80366); assay: Competitive inhibition of red kidney bean purple acid phosphatase Fe(3)Fe(2) state assessed as enzyme-inhibitor complex using pNPP as substrate by UV/Vis spectrophotometric method
T1 sequence (P80366 whole entry): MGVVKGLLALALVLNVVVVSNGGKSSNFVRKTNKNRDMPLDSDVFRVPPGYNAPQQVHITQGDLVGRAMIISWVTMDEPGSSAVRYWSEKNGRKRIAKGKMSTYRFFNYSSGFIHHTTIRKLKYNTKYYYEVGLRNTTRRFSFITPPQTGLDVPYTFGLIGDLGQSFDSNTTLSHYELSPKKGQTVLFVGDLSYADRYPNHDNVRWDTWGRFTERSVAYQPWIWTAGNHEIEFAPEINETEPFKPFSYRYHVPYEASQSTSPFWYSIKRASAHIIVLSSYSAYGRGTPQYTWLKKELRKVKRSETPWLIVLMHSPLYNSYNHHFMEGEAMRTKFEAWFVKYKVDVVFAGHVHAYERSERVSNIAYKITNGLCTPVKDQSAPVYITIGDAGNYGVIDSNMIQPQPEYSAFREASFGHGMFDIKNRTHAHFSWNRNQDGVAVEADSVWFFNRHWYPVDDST
How it was run: (§1)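 Pig PAP was from sow uterine fluid and pre-reduced to Fe(III)Fe(II) with 0.77 mM β-mercaptoethanol (10 min, 37 °C); rkbPAP was purified from red kidney beans. Assays ran at 25 °C, pH 4.9 (0.1 M acetate, 25% DMSO) with 12 nM enzyme, pNPP 1–12.5 mM and inhibitor 50–300 μM. p-Nitrophenol was read at 405 nm. Kic and Kiuc came from non-linear fit to the general inhibition equation.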

[2] = molecular target: T2, Tartrate-resistant acid phosphatase type 5 (Sus scrofa, UniProt P09889); assay: Competitive inhibition of pig purple acid phosphatase Fe(3)Fe(2) state assessed as enzyme-inhibitor complex using pNPP as substrate by UV/Vis spectrophotometric method; how it was run: as §1
T2 sequence (P09889 whole entry): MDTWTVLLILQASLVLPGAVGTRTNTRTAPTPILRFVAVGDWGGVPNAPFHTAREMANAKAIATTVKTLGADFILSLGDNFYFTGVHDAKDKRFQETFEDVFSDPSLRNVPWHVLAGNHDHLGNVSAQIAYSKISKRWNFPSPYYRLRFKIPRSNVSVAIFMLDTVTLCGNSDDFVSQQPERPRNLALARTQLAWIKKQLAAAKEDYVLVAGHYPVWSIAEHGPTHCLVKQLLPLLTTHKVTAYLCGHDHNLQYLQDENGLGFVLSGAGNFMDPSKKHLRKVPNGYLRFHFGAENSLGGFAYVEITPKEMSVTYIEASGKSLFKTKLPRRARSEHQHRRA

| Ki [1] | Ki [2] | SMILES |
| --- | --- | --- |
| 400 µM | 120 µM | COc1ccc(-c2nc(C(=O)O)cs2)cc1 |
| 920 µM | 630 µM | O=C(O)c1csc(-c2ccccc2Cl)n1 |
| 530 µM | 49 µM | O=C(O)c1csc(-c2ccc(Cl)cc2)n1 |
| – | 190 µM | O=C(O)c1csc(-c2ccccc2)n1 |

| SMILES | Ki [1] | Ki [2] |
| --- | --- | --- |
| Cc1ccc(-c2nc(C(=O)O)cs2)cc1 | 340 µM | 42 µM |
| O=C(O)c1csc(-c2cccc3ccccc23)n1 | 185 µM | 33 µM |

Reference: BindingDB's records for doi:10.1016/j.ejmech.2018.08.004 (The University of Queensland, 2018)
